Screens as filed in PubChem.
A selection: hits, their analogues and other compounds. The true share with any hit is near 2.6%.
rCAG RNA binder: r(CAG) repeat RNA binding; 1.3% of 370,000 active; TO-PRO-1 dye displacement fluorescence; AID 651821; inhibition, % at 3 µM;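 active means inhibition above the plate cutoff, the mean of all test compounds on that plate plus 3 SD, cut at about 35% in these data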;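 further: 0% = DMSO alone and 100% = 100 µM mitoxantrone as full dye displacement; higher means more dye released from RNA so lower well fluorescence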
HCV core dimer: blocks dimerization of HCV core protein. TR-FRET GST/Flag-core106 dimerization, 1536-well. AID 1899. inhibition, % at 5 µM. 0.33% of 300,000 active;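 active means inhibition above the mean of all tested compounds plus 3 SD, set per screening campaign, cut at about 45% in these data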
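System: GST/Flag-tagged HCV core106 proteins. Incubation: compound-protein-antibody incubation 4 h at 22.5 °C. Technique: HTRF with 340 nm excitation, 617/671 nm emission. Medium: KF-containing HEPES buffer, pH 7.45, DTT, CHAPS, BSA. Read-out: inhibition (%) from 671 over 617 nm ratio. Also added: Eu(K)-anti-GST 90 ng/mL plus XL665-anti-Flag 1 µg/mL.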
NadD block: inhibitors of Staphylococcus aureus NadD; purified NadD enzyme, colorimetric absorbance read-out; inhibition, % at 20 µM; 0.78% of 360,000 active; in the data active means inhibition above about 26%
ABHD5 PLIN5 PPI: blocks binding of human ABHD5 to perilipin-5; Q00G26+Q8WTS1; Split G. princeps luciferase complementation, luminescence, 4 h; inhibition, % at 4 µM; 0.78% of 360,000 active;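 active means inhibition above the mean inhibition across every tested compound plus 3 SD, cut at about 22% in these data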;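 further: 0% = DMSO only wells and the 100% control is not disclosed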
Target sequence (Q00G26 whole entry, looked up): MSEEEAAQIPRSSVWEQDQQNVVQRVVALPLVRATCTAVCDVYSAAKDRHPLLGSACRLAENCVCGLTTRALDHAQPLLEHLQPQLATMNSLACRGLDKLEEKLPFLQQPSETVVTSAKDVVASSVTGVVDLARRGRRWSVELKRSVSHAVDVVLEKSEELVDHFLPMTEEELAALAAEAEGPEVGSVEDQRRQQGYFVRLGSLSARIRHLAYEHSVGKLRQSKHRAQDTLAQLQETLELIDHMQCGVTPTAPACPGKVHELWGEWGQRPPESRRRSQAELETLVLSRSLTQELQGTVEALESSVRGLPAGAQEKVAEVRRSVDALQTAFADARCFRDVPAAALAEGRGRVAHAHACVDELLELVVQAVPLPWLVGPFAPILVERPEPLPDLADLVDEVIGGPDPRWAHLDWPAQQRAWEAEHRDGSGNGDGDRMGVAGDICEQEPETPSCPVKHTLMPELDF
Target sequence (Q8WTS1 whole entry, looked up): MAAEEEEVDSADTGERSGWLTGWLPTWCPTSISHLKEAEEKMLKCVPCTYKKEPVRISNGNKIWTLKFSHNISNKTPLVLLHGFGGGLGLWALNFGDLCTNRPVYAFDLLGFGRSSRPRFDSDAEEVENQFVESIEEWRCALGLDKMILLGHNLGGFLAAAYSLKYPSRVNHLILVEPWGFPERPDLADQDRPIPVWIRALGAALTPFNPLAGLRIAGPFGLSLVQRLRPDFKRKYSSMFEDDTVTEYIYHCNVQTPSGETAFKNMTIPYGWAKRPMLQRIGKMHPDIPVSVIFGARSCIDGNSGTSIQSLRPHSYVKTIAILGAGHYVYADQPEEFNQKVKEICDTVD
rCAG binder conf: r(CAG) RNA repeat binding, confirmation | shares compounds with rCAG RNA binder | TO-PRO-1 dye displacement fluorescence | inhibition, % at 3 µM | 70% of 4,300 active | AID 652065;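 active means inhibition above a per-plate cutoff, the mean inhibition of sample wells plus 3 SD, cut at about 35% in these data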;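 further: loss of TO-PRO-1 fluorescence as compound displaces dye from 1x1 AA loop RNA; 0% = DMSO only wells and 100% = 100 µM mitoxantrone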
dCAG dye counter: counter-screen for rCAG RNA binders: DNA CAG dye complex inhibitors; inhibition, % at 3 µM; d(CAG) DNA oligo TO-PRO-1 dye displacement, fluorescence; shares compounds with rCAG RNA binder; 94% of 4,300 active;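 active means inhibition above its plate's cutoff, the mean test-well inhibition plus 3 SD, cut at about 4.8% in these data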;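 further: 0% = DNA dye mix with DMSO and 100% = 100 µM mitoxantrone; hits displace the dye from DNA and so lower well fluorescence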
DNA CAG DR: DNA CAG dye complex inhibition, dose response counter-screen; IC50, µM; 20% of 250 active; shares compounds with rCAG RNA binder; DNA CAG/GTC duplex TO-PRO-1 dye displacement fluorescence; in the data active means IC50 below about 10 µM
The depositor's hits bear a star; i = inactive; nt = not tested or not shown.

SMILES | rCAG RNA binder | HCV core dimer | NadD block | ABHD5 PLIN5 PPI | rCAG binder conf | dCAG dye counter | others
Cc1cc(NS(=O)(=O)c2ccc(NC(=O)CSc3nc4sc(C)c(C)c4c(=O)n3Cc3ccco3)cc2)nc(C)n1 | 68* | nt | nt | nt | 63* | 27*
Cc1ccc(S(=O)(=O)CCSc2cccc(C(=O)Nc3ccccc3C(=O)O)c2)cc1 | 80* | 10 | 1 | -1 | 83* | 52*
C=CCOc1ccc(/C=C2\SC(=S)N(NS(=O)(=O)c3ccc(C)cc3)C2=O)cc1 | 80* | 6 | 17 | 1 | 84* | 53*
Nc1ccc(S(=O)(=O)Nc2nc(-c3ccccc3)cc(-c3ccccc3O)n2)cc1 | 58* | nt | 8 | -12 | 54* | 18*
CCCCn1nnnc1C(c1ccccc1)N1CCN(c2ncccc2C(F)(F)F)CC1 (configuration not stated) | 0 | nt | -3 | 4 | nt | nt
Cc1ccc(C(=O)N/C(=C\c2ccc(-c3cccc([N+](=O)[O-])c3)o2)C(=O)NC(C)(C)C)cc1 | 8 | 23 | 6 | 3 | nt | nt
O=C(O)Cn1cc(/C=C/[N+](=O)[O-])c2ccccc21 | 8 | 0 | 10 | 15 | nt | nt
Cc1ccc(-n2nc3c(c2NC(=O)c2ccc4c(c2)OCO4)CS(=O)C3)cc1 (configuration not stated) | -2 | -11 | -3 | 5 | nt | nt
CCNC(=O)N1CCN(c2ccc(N3CCN(C(=O)NCC)[C@H](C)C3)c(C)c2)[C@H](C)C1 | 0 | nt | nt | nt | nt | nt
Cc1ccc(NC(=O)CN2C(=O)NC(C)(c3ccc(Cl)cc3)C2=O)cc1 (configuration not stated) | 0 | 2 | -3 | -4 | nt | nt
COc1ccc(-c2nn(-c3ccccc3)cc2/C=N/Nc2ccc(S(N)(=O)=O)cc2[N+](=O)[O-])cc1OC | 5 | 33 | 13 | 5 | nt | nt
O=C(Nc1ccccc1Cl)c1cc(S(=O)(=O)N2CCOCC2)cs1 | -1 | -1 | -1 | 6 | nt | nt
CCC(C)N(C(C)CC)S(=O)(=O)c1ccc2[nH]c(=O)oc2c1 (configuration not stated) | 21 | nt | nt | nt | nt | nt
O=C(N/N=C/c1cc(Br)c(O)c(Br)c1)c1cc2c(ccc3ccccc32)o1 | 96* | nt | 27 | 0 | 78* | 46*
CC(=O)C1=CCC(c2ccccc2)N(S(=O)(=O)c2ccccc2)C1 (configuration not stated) | 0 | nt | -7 | 5 | nt | nt
Cc1ccnc(OC(C(=O)O)C(OCc2ccccc2)(c2ccccc2)c2ccc(C(F)(F)F)cc2)n1 (configuration not stated) | 50* | 16 | 11 | -12 | 49* | 14* | DNA CAG DR=>30
COc1cccc(/C=C2\SC(=S)N(NS(=O)(=O)c3ccccc3)C2=O)c1OC | 74* | 7 | -4 | -7 | 65* | 28*
CCCCCCOC(=O)Nc1ccc(S(=O)(=O)Nc2cccc([N+](=O)[O-])c2)cc1 | 45* | 6 | -2 | -14 | 46* | 14*
COc1ccc(C2CC(c3ccccc3)=NN2c2ccc(N)cc2)cc1 (configuration not stated) | 13 | -5 | 6 | 0 | nt | nt
O=C(COc1ccc(Cl)cc1)Nc1cc(NC(=O)COc2ccc(Cl)cc2)cc(C(=O)O)c1 | 74* | 25 | 0 | 2 | 82* | 48*
S=C1NC[C@H](Cc2ccccc2)N1CC1CCN(CCCC2CCCCC2)CC1 | 5 | nt | nt | nt | nt | nt
Cc1ccccc1CC1(CO)CCCN(C(=O)c2ccoc2)C1 (configuration not stated) | 1 | nt | -10 | -3 | nt | nt
CCn1nc(NS(=O)(=O)c2ccc([N+](=O)[O-])cc2)c2cc3ccc(C)cc3nc21 | 53* | 3 | 4 | -12 | 37* | 9.6*
CCc1nnc(NC(=O)c2cc(S(=O)(=O)N(CC)CC)ccc2Cl)s1 | 3 | 0 | -5 | 8 | nt | nt
O=C(O)c1ccc(Cl)c(S(=O)(=O)N(Cc2ccccc2)c2ccc(Cl)cc2)c1 | 73* | 4 | 1 | 12 | 65* | 26*
SMILES | rCAG RNA binder | HCV core dimer | NadD block | ABHD5 PLIN5 PPI | rCAG binder conf | dCAG dye counter | others
Cc1c(CC(=O)O)c(=O)oc2cc(OCc3ccc(Cl)cc3)ccc12 | 38* | 4 | -4 | 1 | 33 | 6.9*
Cc1ccc(S(=O)(=O)C(C#N)c2nc3ccccc3nc2OCCO)cc1 (configuration not stated) | 62* | -8 | 2 | 1 | 52* | 15*
Cc1c(CCC(=O)N2CCC[C@H]2C(=O)O)c(=O)oc2c(C)c3oc4c(c3cc12)CCCC4 | 38* | 7 | 2 | -1 | 58* | 19* | DNA CAG DR=>30
S=c1[nH]nc(-c2ccco2)n1/N=C/c1cccc(Cl)c1Cl | 57* | 4 | 19 | 3 | 48* | 15*
O[C@H](COc1ccc(F)cc1)CN1CCC(C(O)(c2ccccc2)c2ccccc2)CC1 | 0 | nt | nt | nt | nt | nt
Cc1ccc([C@@H]2CC=C(C(=O)O)[C@H](c3ccccc3F)N2S(=O)(=O)c2ccccc2C)cc1 | 51* | nt | 4 | -4 | 59* | 24*
O=C(N/N=C/c1ccc(-c2ccccc2[N+](=O)[O-])o1)c1cncc(Br)c1 | 7 | -16 | 0 | -27 | nt | nt
C#CCNC(=O)C[C@@H]1C(=O)N2CCCC3=C2[C@@]1(C(=O)OCC)CCC3 | 35* | nt | nt | nt | 0 | -1
Cc1cc(/C=C2/SC(=O)NC2=O)c(C)n1-c1ccc(N2CCOCC2)cc1 | 10 | 6 | 11 | -3 | nt | nt
CN1CCCC1(C)C(=O)NCc1ccc(F)cc1Cl (configuration not stated) | 2 | nt | 0 | -3 | nt | nt
COC(=O)[C@]12C[C@H](CC(=O)N3CCCCC3)C(=O)N(Cc3ccc4c(c3)OCO4)C1=C[C@H](COCc1ccccc1)O[C@@H]2C | 2 | nt | nt | nt | nt | nt
Cc1ccc(C(=O)Oc2ccc(C(=O)COC(=O)C3CC(=O)N(Cc4ccco4)C3)cc2)cc1 (configuration not stated) | nt | 6 | 7 | 8 | nt | nt
CCCCc1cc(=O)oc2cc(C)cc(OCC(=O)N[C@@H](CSCc3ccccc3)C(=O)O)c12 | 39* | 8 | -3 | -5 | 47* | 12*
C[C@H](CO)N1C[C@H](C)[C@@H](CN(C)S(=O)(=O)c2ccc3ccccc3c2)OCc2cnnn2CCCC1=O | 3 | nt | 2 | 10 | nt | nt
N=C1/C(=C\c2ccc(-c3cccc(Cl)c3)o2)C(=O)N=C2SC=C(c3ccccc3)N12 | 65* | 41 | 75* | -10 | 66* | 41*
CCOc1ccc(N2CSC3=C(C#N)C(c4ccco4)CC(=O)N3C2)cc1 (configuration not stated) | 69* | 78* | -2 | -6 | 48* | 17*
O=C(Nc1ccccc1C(=O)O)c1cccc(N2C(=O)c3ccccc3C2=O)c1 | 35* | -3 | -8 | 1 | 18 | 1
CCc1nnc(NS(=O)(=O)c2ccc(NC(=S)NC(=O)c3ccc(OC)cc3)cc2)s1 | 70* | 19 | 8 | 5 | 67* | 33*
CCOC(=O)c1c(-c2ccccc2)csc1N1C(=O)Nc2ccccc2N1O | 50* | 8 | -1 | 1 | 38* | 8.8*
CCn1c(SCC(=O)c2ccc(O)c(O)c2)nnc1-c1ccccc1 | 8 | -9 | 3 | -6 | nt | nt
CCC1(C(=O)OC)NC(c2ccco2)C2C(=O)N(c3ccc(F)cc3)C(=O)C21 (configuration not stated) | 7 | 1 | 6 | 10 | nt | nt
CCOC(=O)Cc1cc(=O)n2[nH]c(C)c(-c3ccccc3)c2n1 | 16 | -9 | 6 | -5 | nt | nt
